Data on 29 compounds can be found in ChEMBL document CHEMBL4808255, “Design, synthesis, and target identification of new hypoxia-inducible factor 1 (HIF-1) inhibitors containing 1-alkyl-1H-pyrazole-3-carboxamide moiety” (Bioorg Med Chem, 2021).

For data set [1], the target named is T1, Hypoxia-inducible factor 1-alpha (Homo sapiens, UniProt Q16665). Put plainly: Inhibition of hypoxia-induced HIF1 alpha transcriptional activity in human HeLa cells transfected with luciferase reporter containing of HRE assessed as reduction in luciferase activity incubated for 1 hrs under normoxic condition followed by incubation under hypoxic condition for 24 hrs by luciferase reporter gene assay. Format: cell-based. A general note: In a reporter assay the amount or activity of a reporter protein is the signal.

Data set [2] can be described thus: Drug localization in mitochondria of human HeLa cells at 1 uM incubated for 3 hrs by MitoTracker Red CMXRos and Hoechst 33342 staining based assay. Format: ADME. In outline: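 HeLa cells exposed 3 h to 1 μM BODIPY-FL fluorescent probe. MitoTracker Red CMXRos (100 nM) and Hoechst 33342 (10 μM) added, then cells fixed and imaged by fluorescence microscopy.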
For data set [3], the system named is HeLa S3. As to the kind of experiment: Cytotoxicity against human HeLa S3 cells assessed as reduction in cell viability incubated for 72 hrs by cell proliferation assay. The class given is functional, cell-based. To be noted: HeLa S3, 72 h. The essentials:
(§1)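 Cells seeded at 1.5 × 10³ per well and grown 24 h, then exposed to solvent or serial dilutions of test compound for 72 h. Viability read with Cell Counting Kit-8. Triplicate wells (n = 3); representative of two independent experiments.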

The target in data set [4] is ATP synthase F(1) complex catalytic subunit beta, mitochondrial (Bos taurus) (UniProt P00829). Put plainly: Inhibition of ATP5B in bovine heart mitochondrial solution assessed as complex V activity at 12.6 nM incubated for 2 hrs by spectrophotometry. To be noted: Mitochondria. In outline:
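Bovine heart mitochondria solution used as the ATP synthase (complex V) source. Compound was incubated 2 h at 25 °C with DMSO at 1.0%. Activity followed as consumption of supplemented NADH by absorbance at 340 nm on a spectrophotometer. Oligomycin was the positive control. n = 3; representative of three independent experiments; Student's t-test.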

The subject of data set [5] is HT-1080. As to the kind of experiment: Cytotoxicity against human HT-1080 cells assessed as reduction in cell viability incubated for 72 hrs by cell proliferation assay. The class given is functional, cell-based. To be noted: HT-1080, 72 h. The essentials: as §1
Data set [6] has as its target ATP synthase F(1) complex subunit beta, mitochondrial (Homo sapiens) (UniProt P06576). As to the kind of experiment: Competitive binding affinity to ATP5B in human HeLa cell mitochondrial fraction in presence of KUSC-5051 by LC-MS/MS analysis. To be noted: Mitochondria. In outline: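 HeLa S3 lysate fractionated into debris (1 mg/mL), mitochondrial (0.8 mg/mL) and cytosol (0.6 mg/mL) fractions. Fractions incubated with DMSO or 300 μM competitor, with or without 30 μM photoaffinity probe, 1 h at 37 °C, then UV 365 nm for 30 min. Click labeling, NeutrAvidin enrichment, SDS-PAGE. The ~60 kDa band was trypsin-digested 12 h at 37 °C for LC-MS/MS, with confirmation by anti-ATP5B western blot.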

The target in data set [7] is T1, Hypoxia-inducible factor 1-alpha. Put plainly: Inhibition of hypoxia-induced HIF1 alpha transcriptional activity in human HeLa cells assessed as reduction in VEGF mRNA level at 3 uM incubated for 1 hrs under normoxic condition followed by incubation under hypoxic condition for 24 hrs by quantitative RT-PCR analysis. Format: cell-based. To be noted: time 25.0 hrs.

Data set [8] shares this target. Put plainly: Inhibition of hypoxia-induced HIF1 alpha transcriptional activity in human HeLa cells assessed as HIF1alpha protein level incubated for 1 hrs under normoxic condition followed by incubation under hypoxic condition for 24 hrs by Western blotting analysis. Format: cell-based. To be noted: time 25.0 hrs.
The test system of data set [9] is HeLa. As to the kind of experiment: Inhibition of mitochondrial complex V in human HeLa cells assessed as reduction in oxygen consumption rate at 0.1 to 1 uM for 1.5 hrs cells pretreated with FCCP/antimycin A/rotenone by XF mito stress test assay. The class given is cell-based. To be noted: dose 0.1-1 µM. In outline: (§2)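 HeLa cells at 80–90% confluency equilibrated 1.5 h at 37 °C without CO₂. OCR recorded at baseline and after sequential injections: compound (0.1, 1, 10 μM) or oligomycin 0.5 μM, then FCCP 0.5 μM, then rotenone/antimycin A (0.5 μM each). Seahorse XF analyzer; n = 6, mean ± SEM.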

Data set [10] addresses T1, Hypoxia-inducible factor 1-alpha. As to the kind of experiment: Inhibition of hypoxia-induced HIF1 alpha transcriptional activity in human HeLa cells at 3 uM incubated for 1 hrs under normoxic condition followed by incubation under hypoxic condition for 24 hrs by quantitative RT-PCR analysis. Format: cell-based. To be noted: time 25.0 hrs.
For data set [11], the system named is HeLa. Put plainly: Inhibition of mitochondrial complex V in human HeLa cells assessed as reduction in oxygen consumption rate at 0.1 to 1 uM for 1.5 hrs by XF mito stress test assay. To be noted: dose 0.1-1 µM. Format: cell-based. In outline:
as §2

The target in data set [12] is T1, Hypoxia-inducible factor 1-alpha. As to the kind of experiment: Inhibition of hypoxia-induced HIF1 alpha transcriptional activity in human HeLa cells assessed as reduction in CA9 mRNA level at 3 uM incubated for 1 hrs under normoxic condition followed by incubation under hypoxic condition for 24 hrs by quantitative RT-PCR analysis. The class given is cell-based. To be noted: time 25.0 hrs.

In data set [13] the target is ATP synthase F(1) complex catalytic subunit beta, mitochondrial (Bos taurus) (UniProt P00829). Put plainly: Inhibition of ATP5B in bovine heart mitochondrial solution assessed as complex V activity at 10 to 100 nM incubated for 2 hrs by spectrophotometry. To be noted: Mitochondria, dose 10-100 nM. The essentials:
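Complex V activity measured in bovine heart mitochondria solution with ATP synthase. Compound at 10 and 100 nM; DMSO 1.0% vehicle; oligomycin 12.6 μM as positive control. Incubated 2 h at 25 °C, monitoring absorbance at 340 nm for NADH consumption. n = 3; representative of three experiments; Student's t-test.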

The structures appear in SMILES notation. Activity calls are given as the source filed them. The calls are words filed in the database; no cut-off is given here.

For `O=C(Nc1cccc(C(F)(F)F)c1)c1ccn(Cn2cc([N+](=O)[O-])cn2)n1`, the IC50 (in general, the midpoint of a concentration-inhibition curve) in [1] came to 33 µM. For the compound `Cc1cc(C)n2c1C=C1C=C(CCC(=O)Nc3cnn(Cn4ccc(C(=O)Nc5ccc(C(F)(F)F)cc5)n4)c3)C=[N+]1[B-]2(F)F`, the Drug uptake entry in data set [2] was “Active”. As for `O=C(Nc1ccc(Cl)c(Cl)c1)c1ccn(Cn2cc([N+](=O)[O-])cn2)n1`, the IC50 in [1] came out at 13 µM. Consider `O=C(Nc1ccc(F)cc1)c1ccn(Cn2cc([N+](=O)[O-])cn2)n1`, for which the IC50 in data set [1] stood at 28 µM. `CC(=O)Nc1cnn(Cn2ccc(C(=O)Nc3ccc(Br)cc3)n2)c1`: the IC50 in data set [1] is 14 µM. As for `CC[C@@H]1/C=C/C=C/C[C@H](C)[C@@H](O)[C@](C)(O)C(=O)[C@H](C)[C@@H](O)[C@H](C)C(=O)[C@H](C)[C@@H](O)[C@H](C)/C=C/C(=O)O[C@H]2[C@@H](C)[C@@H](CC1)O[C@@]1(CC[C@@H](C)[C@@H](C[C@@H](C)O)O1)[C@@H]2C`, the IC50 in [3] was 5.3 µM; in data set [5], under 0.1 µM. The inhibition result in data set [4] is “Active”. Consider `O=C(Cc1ccccc1)Nc1cnn(Cn2ccc(C(=O)Nc3ccc(C(F)(F)F)cc3)n2)c1`, for which the IC50 in data set [1] was 1.4 µM. Still for that read-out and setting: for `CC(C)C(=O)Nc1cnn(Cn2ccc(C(=O)Nc3ccc(C(F)(F)F)cc3)n2)c1` the value was 6.9 µM; for `O=C(Nc1cccc(Br)c1)c1ccn(Cn2cc([N+](=O)[O-])cn2)n1`, 35 µM.

With `O=C(Nc1ccc(Br)cc1)c1ccn(Cn2cccn2)n1`, the IC50 in data set [1] was 66 µM. Consider `O=C(Nc1ccc(Cl)cc1Cl)c1ccn(Cn2cc([N+](=O)[O-])cn2)n1`, for which, in [1], the IC50 turned out to be 35 µM. Same read-out and setting: as for `O=C(Nc1ccccc1)c1ccn(Cn2cc([N+](=O)[O-])cn2)n1`, the figure is over 100 µM; as for `Nc1cnn(Cn2ccc(C(=O)Nc3ccc(Br)cc3)n2)c1`, 20 µM; as for `O=C(Nc1ccc(Br)cc1)c1ccn(Cn2ccc([N+](=O)[O-])c2)n1`, 27 µM. For the compound `C#CCCCC1(CCC(=O)Nc2cnn(Cn3ccc(C(=O)Nc4ccc(C(F)(F)F)cc4)n3)c2)N=N1`, the result in [6] was Active. With `O=C(Nc1ccccc1O)c1ccn(Cn2cc([N+](=O)[O-])cn2)n1`, the IC50 in [1] was over 100 µM.

On to `O=C(Nc1ccc(Br)cc1)c1ccn(Cn2ccnc2)n1`, for which the IC50 in data set [1] came to 34 µM.

`O=C(Nc1ccc(Br)cc1)c1ccn(Cn2cnc([N+](=O)[O-])c2)n1`: the IC50 in data set [1] amounted to 58 µM. Still for that read-out and setting: as for `O=C(Nc1ccc(Br)cc1)c1ccn(Cn2cc([N+](=O)[O-])cn2)n1`, the figure is 18 µM. In the case of `CCC(=O)Nc1cnn(Cn2ccc(C(=O)Nc3ccc(C(F)(F)F)cc3)n2)c1`, the IC50 in [3] came out at 34.5 µM; in [1], 1.2 µM; in data set [5], 0.6 µM. Besides, the inhibition entry in [7], in data set [9], in data set [10], in [11], in data set [12] and in [13] was “Active” throughout. The inhibition entry in data set [8] is “Dose-Dependent Effect”. In addition, in data set [6], the result was Active.

Turning to `O=C(Nc1ccc(Cl)cc1)c1ccn(Cn2cc([N+](=O)[O-])cn2)n1`, the IC50 in [1] turned out to be 20 µM. Turning to `O=C(Nc1ccc(C(F)(F)F)cc1)c1ccn(Cn2cc([N+](=O)[O-])cn2)n1`, the IC50 in data set [1] was found to be 18 µM. On to `CC(C)c1ccc(NC(=O)c2ccn(Cn3cc([N+](=O)[O-])cn3)n2)cc1`, for which the IC50 in [1] came to 21 µM. As to `O=C(Nc1ccccc1Br)c1ccn(Cn2cc([N+](=O)[O-])cn2)n1`, in [1], the IC50 was determined as 45 µM. Same read-out and setting: as for `CCCC(=O)Nc1cnn(Cn2ccc(C(=O)Nc3ccc(C(F)(F)F)cc3)n2)c1`, the figure is 1.8 µM.

As to `O=C(Nc1ccc(F)cc1F)c1ccn(Cn2cc([N+](=O)[O-])cn2)n1`, in data set [1], the IC50 was found to be 81 µM.

Consider `COc1ccc(NC(=O)c2ccn(Cn3cc([N+](=O)[O-])cn3)n2)cc1`, for which the IC50 in [1] was over 100 µM. On to `CCCNc1cnn(Cn2ccc(C(=O)Nc3ccc(C(F)(F)F)cc3)n2)c1`, for which, in data set [1], the IC50 stood at 1.2 µM. For `CC(=O)Nc1cnn(Cn2ccc(C(=O)Nc3ccc(C(F)(F)F)cc3)n2)c1`, in [1], the IC50 came to 5.5 µM.
